Screening data from PubChem.
The list is not random: actives were taken first. Their share in the collection is about 3.5%.
RGS4 inh: RGS4 inhibitors, primary screen, cell-based, HEK293 M3R inducible RGS4, calcium flux; Regulator of G-protein signaling 4 (Homo sapiens), P49798; 0.45% of 310,000 active; Fluo-4 calcium flux; stronger effect = higher value; triggered by carbachol at its EC20; B-score at 10 µM;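 active means B-score, a plate-corrected calcium signal, over three deviations above library mean, with baseline fluorescence within five deviations of library mean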;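 further: RGS4 expression induced by doxycycline in cells with stable M3 receptor; B-score is computed from the integrated fluorescence ratio over baseline after carbachol; higher B-score means a larger calcium signal and so more RGS4 inhibition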
Target sequence (P49798 whole entry, looked up): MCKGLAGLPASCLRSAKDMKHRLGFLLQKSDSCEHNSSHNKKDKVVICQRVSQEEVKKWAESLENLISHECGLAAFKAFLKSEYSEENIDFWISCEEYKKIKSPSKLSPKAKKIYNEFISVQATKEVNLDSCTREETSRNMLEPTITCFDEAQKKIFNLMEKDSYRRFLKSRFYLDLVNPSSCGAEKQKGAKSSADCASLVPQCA
MrgX1 ag: agonists of human MrgX1 receptor, primary screen, HEK293 cells, Fluo-4 calcium flux; Mas-related G-protein coupled receptor member X1 (Homo sapiens), Q96LB2; B-score at 10 µM; 0.44% of 310,000 active; Fluo-4 calcium fluorescence, agonist mode; stronger effect = higher value;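 active means calcium response B-score plate-corrected fluorescence ratio at least 3 library SD, with starting fluorescence B-score inside 5 SD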
Target sequence (Q96LB2 whole entry, looked up): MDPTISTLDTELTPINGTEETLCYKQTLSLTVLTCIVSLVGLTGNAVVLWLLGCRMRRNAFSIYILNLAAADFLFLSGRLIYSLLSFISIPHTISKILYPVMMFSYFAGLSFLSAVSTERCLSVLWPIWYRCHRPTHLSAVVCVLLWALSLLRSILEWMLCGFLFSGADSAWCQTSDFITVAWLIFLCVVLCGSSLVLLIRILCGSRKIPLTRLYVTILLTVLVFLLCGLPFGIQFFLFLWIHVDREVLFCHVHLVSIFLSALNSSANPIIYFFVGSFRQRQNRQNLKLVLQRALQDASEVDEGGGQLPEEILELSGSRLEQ
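System – MrgX1-expressing HEK293 cells · Incubation – cells plated overnight, dye loaded 0.5 h 37 °C, 0.5 h room temperature · Technique – kinetic Fluo-4 NW fluorescence of intracellular calcium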
MrgX1 PAM: positive allosteric modulators of MrgX1, primary screen, HEK293 cells, Fluo-4 calcium flux | 0.63% of 310,000 active | AID 588675, 2011 | Mas-related G-protein coupled receptor member X1 (Homo sapiens), Q96LB2 | FDSS; stronger effect = higher value | B-score at 10 µM;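 active means plate-corrected calcium response at least 3 library SD above typical, normal starting fluorescence, not activating the receptor alone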;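 further: compound read alongside a low EC10 to EC30 dose of BAM8-22 agonist; peak minus trough fluorescence over baseline measured at the second addition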
RGS4 act: RGS4 potentiators or activators, primary screen, cell-based, HEK293 M3R inducible RGS4, calcium flux | carbachol calcium flux Fluo4; stronger effect = lower value | B-score at 10 µM | 0.92% of 310,000 active;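 active means B-score of the integrated calcium signal more than 4 SD below the library mean, with starting fluorescence not abnormally high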;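 further: negative B-score means reduced calcium response which marks RGS4 activation or potentiation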
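Also added: carbachol at ECmax as muscarinic agonist stimulus; Assay system: HEK293 cells with stable M3R and inducible RGS4; Timing: overnight RGS4 induction, 30 min dye load 37 °C, 20 min compound RT; Measured by: Fluo4-AM (2 µM) calcium-flux fluorescence, kinetic read.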
MrgX1 antagonist: antagonists of human MrgX1 receptor, primary screen, HEK293 cells, Fluo-4 calcium flux. Mas-related G-protein coupled receptor member X1 (Homo sapiens), Q96LB2. BAM8-22 antagonism; stronger effect = lower value. B-score at 10 µM. 1.3% of 310,000 active;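 active means calcium-response B-score plate-corrected more than 3 library SD below zero, starting fluorescence within 5 deviations, no agonist response on first addition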;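 further: peak minus trough fluorescence over baseline after final BAM8-22 challenge near maximal dose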
MrgX1 ag confirm: MrgX1 receptor agonists, duplicate retest, confirmation, HEK293 cells, Fluo-4 calcium flux | shares compounds with MrgX1 ag | Fluo-4 calcium fluorescence, FDSS | activation, % at 10 µM | 78% of 600 active;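 active means calcium signal rise, corrected for plate position, at least 3 library SD high, with starting brightness within 5 such deviations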; further: reference of the scale not given here
HEK293 Ca flux: nonspecific calcium signal in parental HEK293, confirmation, counter-screen for MrgX1 antagonist project, parental HEK293 cells, Fluo-4 calcium flux; shares compounds with MrgX1 antagonist; AID 624111, 2012; 2% of 4,000 active; fluorescence ratio F(max-min)/F0 at 10 µM; Fluo-4 calcium fluorescence, FDSS;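 active means duplicate-averaged calcium fluorescence ratio at least three times the standard deviation of buffer wells, a nonspecific response in parental cells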
HEK293 Ca counter: calcium response in parental HEK293 cells, primary screen, counter-screen for MrgX1 allosteric activator project, cell-based, Fluo-4 calcium flux, duplicate. fluorescence ratio F(max-min)/F0 at 10 µM. shares compounds with MrgX1 antagonist. 0.4% of 4,000 active. AID 624114, 2012. Fluo-4 fluorescence ratio; stronger effect = higher value;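 active means calcium fluorescence ratio, averaged over duplicates, at least 3 SD of the buffer-well ratio, meaning a nonspecific response in receptor-free cells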;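 further: untransfected parental HEK293 lacking MrgX1 used as counterscreen for MrgX1 allosteric activators; fluorescence change taken during the second addition on a kinetic imager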
HEK293 Ca cntr2: calcium response in parental HEK293 cells, primary screen, counter-screen for MrgX1 agonist project, cell-based, Fluo-4 calcium flux, duplicate, agonist mode; shares compounds with MrgX1 antagonist; Fluo-4 calcium fluorescence (FDSS); stronger effect = higher value; fluorescence ratio F(max-min)/F0 at 10 µM; 8.7% of 4,000 active; AID 624115, 2012;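 active means calcium fluorescence ratio at least three times the spread of buffer wells, meaning a non-specific response in parental cells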
* marks the source's active call; other numbers are inactive results; i = inactive; x = no result shown.

SMILES	RGS4 inh	MrgX1 ag	MrgX1 PAM	RGS4 act	MrgX1 antagonist	MrgX1 ag confirm	HEK293 Ca flux	HEK293 Ca counter	HEK293 Ca cntr2
CCCCCC(=O)N/N=C(\C)c1ccccn1	i	86*	i	i	i	i	i	i	i
Nc1ccc2c(c1)CC(=O)c1ccccc1S2	i	42*	i	i	i	102%*	i	i	i
CCc1ccc(-c2csc3ncn(Cc4ccc(C(=O)O)cc4)c(=O)c23)cc1	i	31*	i	i	i	149%*	i	i	i
Cn1c(-c2nonc2N)nc2ccccc21	i	i	i	i	i	x	x	x	x
N=C1/C(=C\c2ccc(SCc3ccco3)o2)C(=O)N=C2SC=NN12	i	90*	i	i	i	267%*	i	i	47*
CC(C)c1nc(CNC(=O)C2CCC(=O)N(CCc3ccc(Cl)cc3)C2)no1 (stereo not given)	i	i	i	i	i	x	x	x	x
O=C(CC(=O)c1c(F)cccc1Cl)c1ccccc1O	i	53*	i	i	i	326%*	i	i	73*
N/C(=N\N=C/c1ccc(F)cc1)N/N=C\c1ccc(F)cc1	i	66*	i	i	i	499%*	i	i	76*
O=C(O)CCc1ccc(-c2ccc(Cl)cc2)n1Cc1ccco1	i	38*	i	i	i	159%*	i	i	i
COc1ccc(C(=O)NNC(=S)NC(=O)c2ccco2)cc1	i	84*	i	i	i	486%*	i	i	86*
C#CCN(C#N)c1nc(NCC)nc(NC(C)C)n1	i	i	i	i	i	x	x	x	x
CCSc1nc2c(c(=O)[nH]1)C(c1ccncc1)C(C(=O)OC(C)C)=C(C)N2 (stereo not given)	i	i	i	i	i	x	x	x	x
CCOC(=O)c1c(CC(C)C)csc1N	i	i	i	i	i	x	x	x	x
O=C(N/N=C/c1cccc([N+](=O)[O-])c1O)C(O)(c1ccccc1)c1ccccc1	i	66*	i	i	i	116%*	i	i	i
Nc1c(C(=O)Nc2nc3ccccc3s2)sc2nc(-c3cccs3)ccc12	i	29*	i	i	i	157%*	i	i	i
CC(OC(=O)CCOc1ccccc1)C(=O)NC1CC1 (stereo not given)	i	i	i	i	i	x	x	x	x
O=C(COC(=O)[C@H](Cc1ccccc1)NC(=O)c1cccs1)NC1CCCCC1	i	30*	i	i	i	195%*	i	i	46*
COC(=O)c1c(C)[nH]c(C(=O)/C=C/c2ccccc2F)c1C	i	i	i	i	i	x	x	x	x
CCOC(=O)c1sc(N/N=C/c2ccccc2)nc1C	i	i	i	i	i	x	x	x	x
CC(C)(C)c1ccc(-c2nc(C=O)c3ccccn23)cc1	i	i	i	i	i	x	x	x	x
Cc1ccccc1-n1sc2cc(F)ccc2c1=O	x	40*	i	x	i	303%*	i	i	66*
CCC(C)[C@H](NC(=O)NCCCOC(C)C)C(=O)OC (stereo not given in full)	i	i	i	i	i	x	x	x	x
C=CCNC(=S)NNC(=O)c1ccccc1	i	i	i	i	i	x	x	x	x
N#Cc1nc(Cc2ccccc2)oc1NCc1ccccc1	i	31*	i	i	i	108%*	i	i	i
C/C(=N\N=C\c1ccccc1)c1nnn(-c2nonc2N)c1C	i	i	i	i	i	x	x	x	x
SMILES	RGS4 inh	MrgX1 ag	MrgX1 PAM	RGS4 act	MrgX1 antagonist	MrgX1 ag confirm	HEK293 Ca flux	HEK293 Ca counter	HEK293 Ca cntr2
CCOC(=O)c1ccc(NC(=S)NCCc2ccc(OC)c(OC)c2)cc1	i	36*	i	i	i	i	i	i	i
Cc1cc(-c2csc(N)n2)c(C)n1C	i	31*	i	i	i	150%*	i	i	i
CC(NC(=O)CNC(=O)C(Cc1ccccc1)NC(=O)OCc1ccccc1)C(N)=O (stereo not given)	i	i	i	i	i	x	x	x	x
CCOC(=O)N1CCN(C(=O)c2c[nH]c3ccc(S(=O)(=O)N(C)c4cccc(C)c4)cc3c2=O)CC1	i	34*	i	i	i	191%*	i	i	50*
CC(C)(C)OC(=O)N1CCN(c2ccc([N+](=O)[O-])cc2)CC1	i	i	i	i	i	x	x	x	x
COc1ccc(NC(=O)n2ncc3c(C)cccc32)cc1	i	i	i	i	i	x	x	x	x
CCCCn1c(N)c(N(CC(C)C)C(=O)C2CCN(S(=O)(=O)c3ccc(C)cc3C)CC2)c(=O)[nH]c1=O	i	i	i	i	i	x	x	x	x
Cc1ccc(NC(=O)CC2Oc3ccc(C)cc3NC2=O)c(C)c1 (stereo not given)	i	i	i	i	i	x	x	x	x
COc1ccc(CN2CC(C(=O)NCCCN3CCCC(C)C3)CC2=O)cc1 (stereo not given)	i	i	i	i	i	x	x	x	x
O=C1Cc2ccccc2Sc2ccc(O)cc21	i	29*	i	i	i	114%*	i	i	i
COc1ccc2[nH]c(C)cc(=O)c2c1	i	i	i	i	i	x	x	x	x
CCOc1ccccc1N(CC(=O)N1CCCCCC1)S(=O)(=O)c1ccc(C)cc1	i	34*	i	i	i	142%*	i	i	50*
CCOC(=O)C1(Cc2cccc(F)c2)CCN(C(=O)c2cnc(C)cn2)CC1	i	i	i	i	i	x	x	x	x
